Only some compounds are listed: those with a hit (about 9.8% of all), similar ones and a draw of the others.
Lmaj promast: Leishmania major promastigote growth inhibition | inhibition, % at 10 µM | Leishmania major promastigotes, resazurin fluorescence viability | AID 1063 | 9% of 200,000 active; in the data active = inhibition above about 50%;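 note: promastigotes grown with compound for 44 hours at 28 °C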
PMI act hi M6P: PMI (human) activation, high substrate; activation factor at 20 µM; AID 1216; coupled PMI enzyme assay, resazurin fluorescence, 20 min; hits give high values; 1 = untreated enzyme, 0 = substrate-free blank; P34949; 0.34% of 190,000 active;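 active = activation factor of 2 or more at 20 µM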
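Test system: human phosphomannose isomerase with PGI, G6PDH, diaphorase coupling enzymes; Amount: PMI at 15 ng/mL final; Reagent: Mannose-6-phosphate 1.0 mM (near-saturating) plus 0.22 mM NADP+; Timing: 20 min, room temperature; Technique: resorufin fluorescence at Ex 544/Em 590 nm; Dosing: 20 µM single dose.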
PMI activator: phosphomannose isomerase (human) activation. P34949. purified human PMI, coupled resazurin fluorescence, 20 min; hits give high values; 1 = vehicle control, 0 substrate-free wells. activation factor at 20 µM. 0.005% of 190,000 active. AID 1214;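 active = activation factor of 2 or more at 20 µM, relative to plate controls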
m-calpain inh: inhibitors of pig calpain II; purified calpain II, fluorogenic peptide substrate, 30 min; inhibition, % at 16 µM; 0.37% of 220,000 active;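 active = inhibition above about 50%, limit read from the data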
WT yeast gro inh: growth inhibition of WT yeast, mitochondrial fusion screen. mitochondrial fusion phenotypic screen, WT strain. inhibition, % at 10 µM. 2.1% of 190,000 active; in the data active = inhibition above about 58%; tested in S. cerevisiae
Rad51 HR inh: blocks human Rad51 in homologous recombination; hRad51 DNA strand exchange, fluorescence dequenching; 0.085% of 200,000 active; Q06609; inhibition, % at 10 µM;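 active = inhibition above 40% at the single screening dose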;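 note: 0% = DMSO control wells and 100% = blanks with heterologous ssDNA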
Target sequence (Q06609 whole entry, looked up): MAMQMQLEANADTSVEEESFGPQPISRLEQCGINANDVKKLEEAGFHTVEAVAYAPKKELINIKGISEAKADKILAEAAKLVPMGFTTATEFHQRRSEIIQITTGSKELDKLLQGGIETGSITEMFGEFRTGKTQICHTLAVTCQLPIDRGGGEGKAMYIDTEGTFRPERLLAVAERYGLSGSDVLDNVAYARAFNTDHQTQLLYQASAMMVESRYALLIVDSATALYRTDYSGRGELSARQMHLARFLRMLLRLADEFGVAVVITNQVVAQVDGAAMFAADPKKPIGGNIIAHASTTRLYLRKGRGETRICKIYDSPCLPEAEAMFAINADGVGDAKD
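material = hRad51 filaments on single-stranded DNA | timing = filaments 15 min 37 °C, then compound 30 min | signal = FRET fluorescence dequenching, excitation 485 nm, emission 520 nm | benchmarks = control wells and blank wells on each plate | evaluation = percent inhibition relative to plate controls and blanks | compound = 10 µM final, single point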
Starred values were filed as active, the others as inactive; i = inactive; . = not tested or not shown.

SMILES	Lmaj promast	PMI act hi M6P	PMI activator	m-calpain inh	WT yeast gro inh	Rad51 HR inh
O=C(O)CCn1cc(C=C2C(=O)NC(=S)NC2=O)c(-c2ccccc2)n1	-2.8	1.1	0.4	-30.9	-6.8	.
CC(C)CCOC(=O)c1c(N)n(CC2CCCO2)c2nc3ccccc3nc12 (stereo not given)	99.7*	0.9	0.8	i	4.4	4.0
CC(=O)c1c(C)n(Cc2ccccc2)c2ccc(O)cc12	.	.	.	7.5	.	.
O=C1C2CCCN2C(c2ccncc2)N1c1ccc(Cl)c(Cl)c1 (stereo not given)	0.1	1	1	-42.8	2.9	-2.7
Fc1cccc(F)c1-c1nc(-c2ccc(Cl)cc2)no1	.	.	.	-3.6	.	6.0
CC(NC1=NCCS1)c1ccccc1 (stereo not given)	-0.3	1	1	-20.4	-8.6	-1.8
CCN(CC)CCCNC(=O)c1c(O)c2ccccc2n(Cc2ccccc2)c1=O	100.1*	1.1	1	8.4	4.8	3.8
CC(C(=O)c1ccccc1)N1C(=O)c2ccccc2C1=O (stereo not given)	75.4*	1	1	5.2	-21.8	9.8
CCOC(=O)N(CC)c1ccc(C(O)(C(=O)OCC)C(F)(F)F)cc1 (stereo not given)	98.3*	0.9	0.9	-7.8	-6.1	3.9
CC(=O)CC(c1ccccc1[N+](=O)[O-])c1c(O)c2ccccc2oc1=O (stereo not given)	.	.	.	9.8	.	1.5
CCOC(=O)c1c(C)[nH]c(C(=O)C(C)N2CCCC2)c1C (stereo not given)	-3.7	1	0.9	-5.0	9.7	.
COc1ccccc1CCNC1C2CC3CC(C2)CC1C3 (stereo not given)	17.3	1	1	-15.0	0.7	21.6
CCN(C(=O)Oc1ccccc1)c1ccc(C(O)(C(=O)OC)C(F)(F)F)cc1 (stereo not given)	99.4*	1	0.9	-15.8	3.6	.
O=C(Nc1ccccc1)OC1CN=C(N[N+](=O)[O-])NC1 (stereo not given)	8.4	1	1	6.9	-1.1	-24.3
COc1cccc(NP(=O)(Oc2ccc(Cl)cc2)Oc2ccc(Cl)cc2)c1	9.3	0.9	0.8	38.1	63.4*	-2.0
CC(=O)NC(Cc1ccc(N(CCCl)CCCl)cc1)C(=O)NCC(=O)NCC(=O)O (stereo not given)	-4.3	1	1.2	-30.9	-11.3	11.1
CCCNC(=O)c1c(N)n(CC2CCCO2)c2nc3ccccc3nc12 (stereo not given)	30.2	0.4	0.8	i	9.7	-16.0
Nc1c(C(=O)OC2CCCCC2)c2nc3ccccc3nc2n1CC1CCCO1 (stereo not given)	81.0*	0.8	0.8	.	20.5	.
CCN(CC)c1ccc(C=C2C(=O)N(C)C(=S)N(C)C2=O)o1	71.9*	0.9	0.9	-8.7	-18.4	-209.5
COC(=O)C(O)(c1c(C)[nH]n(-c2ccccc2)c1=O)C(F)(F)F (stereo not given)	-9.0	1.3	1.2	8.4	14.6	18.8
CN1CCC(OC(=O)C2c3ccccc3Oc3ccccc32)CC1	85.7*	1	1	-27.3	2.6	-0.4
CCOC(=O)c1sc(N=Nc2c(O)[nH]c(=O)[nH]c2=O)c(C(=O)OCC)c1C	59.0*	1	0.9	-6.8	-253.1	0.6
O=C(CNC(=O)OCc1ccccc1)Nc1ccc(Br)cc1C(=O)c1ccccc1	-2.7	0.9	0.9	36.2	51.8	-9.5
CSc1ccc(C(=O)C2CCCN(C)C2)cc1 (stereo not given)	72.3*	1	1	9.3	4.8	0.1
O=C(O)C1C2c3ccccc3C(c3ccccc32)C1C(=O)Nc1ccccc1 (stereo not given)	73.2*	1	0.9	28.6	6.0	-9.6
SMILES	Lmaj promast	PMI act hi M6P	PMI activator	m-calpain inh	WT yeast gro inh	Rad51 HR inh
O=C(c1ccccc1)C1CCCN(Cc2nc(-c3cnccn3)no2)C1 (stereo not given)	-4.0	1	1	-2.9	-11.1	-0.2
CCOC(=O)N(C)c1ccc(C(O)(C(=O)OCC)C(F)(F)F)cc1 (stereo not given)	98.7*	1	1	-6.3	-2.8	-9.4
CCOC(=O)C(O)(c1ccc(N(CC)C(=O)OC)cc1)C(F)(F)F (stereo not given)	98.3*	1	1	11.6	-7.4	-0.6
Cc1ccc(OCC(=O)N2CCN(CC3CC4C=CC3C4)CC2)cc1 (stereo not given)	77.7*	0.9	0.8	18.5	-9.7	-10.0
CSc1ccc(C(=O)C2CCCN(CCCn3cccn3)C2)cc1 (stereo not given)	85.7*	1.1	1	-26.1	1.1	.
CNC(=O)N(C)c1ccc(C(O)(C(=O)OC)C(F)(F)F)cc1 (stereo not given)	.	.	.	-91.0	.	.
c1ccc(C(OCCN2CCNCC2)c2ccccc2)cc1	100.2*	1.2	1	11.6	.	-11.2
CC1CN(c2ccc([N+](=O)[O-])cc2Cl)CCN1 (stereo not given)	9.5	0.5	0.8	19.6	1.5	22.8
C=C1N2CCC(CC2)C1(O)c1ccc(C)cc1 (stereo not given)	-4.2	2.1*	1.6	19.1	-9.9	-3.6
C#CC[N+]1(C)C2CCC1CC(O)C2 (stereo not given)	-4.7	1	1	-19.2	-8.5	-16.9
O=C1/C(=C\c2cc3c(cc2Br)OCO3)N2CCC1CC2	63.4*	0.8	1	7.6	-6.5	0.6
Cn1cccc1CNCCc1ccccc1	-4.9	0.9	1	1.7	3.6	-0.1
CN(C)c1ccc(NC(=O)CN2C(=O)CN=C(c3ccccc3)c3cc(Cl)ccc32)cc1	33.6	0.8	1.2	0.7	16.9	-3.4
CC(=O)OC(C)(C)/C=C/C(=O)[C@](C)(O)[C@H]1[C@H](O)C[C@@]2(C)[C@@H]3CC=C4[C@H](C[C@H](O)C(=O)C4(C)C)[C@]3(C)C(=O)C[C@]12C	52.1*	1	1.1	-21.4	5.3	5.7
Cn1c(O)c(C(=Nc2ccc(F)cc2)c2ccccc2Cl)c(=O)n(C)c1=O	.	.	.	-8.9	.	1.6
CN1CCCC(C(=O)c2ccccc2)C1 (stereo not given)	-5.4	1	1	-23.0	12.2	-11.0
O=c1[nH]c(=O)n(C2CCCCCC2)c(O)c1C=NC1CCN(Cc2ccccc2)CC1	89.1*	1	1	-9.1	4.3	-0.4
O=C(COc1ccccc1)N1CCN(CC2CC3C=CC2C3)CC1 (stereo not given)	90.7*	1.3	1.2	16.4	3.8	-5.2
O=C1C=Cc2ccccc2C1=O	-10.1	0.2	0.2	60.2*	1.7	2.5
CCOC(=O)c1[nH]ncc1CN1CCCC(C(=O)c2cccc(Cl)c2)C1 (stereo not given)	.	.	.	7.2	.	1.6

Assay outcomes (PubChem)
